≈ marks a conversion by molar mass, not a printed value.

Assay type in all cases: functional
Assay [1] relates to Vibrio. As to the kind of experiment: Antibacterial activity against Vibrio species after 18 hrs. The essentials: (§1)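 Disc diffusion (Kirby–Bauer) on Mueller-Hinton agar inoculated with fresh bacteria at 1-5 × 10^4 cfu mL-1. Compounds were dissolved in DMF at a range of concentrations, and discs were placed in triplicate. Plates were incubated at 30 °C for 18 h. MIC was taken as the lowest concentration giving no visible bacterial growth on the plate.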

The test system of assay [2] is Bacillus subtilis. Put plainly: Antibacterial activity against Bacillus subtilis MTCC 441 after 18 hrs. To be noted: MTCC 441, 18 h. The essentials:
as §1

The test system of assay [3] is Staphylococcus epidermidis. As to the kind of experiment: Antibacterial activity against Staphylococcus epidermidis MTCC 435 after 18 hrs. Particulars: MTCC 435, 18 h. Summed up: as §1
Assay [4] deals with Escherichia coli. Put plainly: Antibacterial activity against Escherichia coli MTCC 448 after 18 hrs. To be noted: MTCC 448, 18 h. Summed up:
as §1

Assay [5] deals with Pseudomonas aeruginosa. As to the kind of experiment: Antibacterial activity against Pseudomonas aeruginosa MTCC 424 after 18 hrs. To be noted: MTCC 424, 18 h. Summed up: as §1

As for `O=C(NNS(=O)(=O)c1ccc(F)cc1)c1cccnc1Nc1ccc(F)cc1`, the MIC was 22 µg/mL (≈ 54.4 µM) in assay [1]; 10 µg/mL (≈ 24.7 µM) in assay [2]; 20 µg/mL (≈ 49.5 µM) in assay [3]; 13 µg/mL (≈ 32.1 µM) in assay [4]; over 25 µg/mL in assay [5].

`COc1ccc(Nc2ncccc2C(=O)NNS(=O)(=O)c2ccc(C)cc2)cc1`: the minimum inhibitory concentration (MIC) in assay [1] was 19 µg/mL (≈ 46.1 µM); in assay [2] it was 8 µg/mL (≈ 19.4 µM); in assay [3] it was 17 µg/mL (≈ 41.2 µM); in assay [4] it was 15 µg/mL (≈ 36.4 µM); in assay [5], over 25 µg/mL.

Take `O=C(NNS(=O)(=O)c1ccccc1)c1cccnc1Nc1ccccc1`: the MIC in assay [1] was 20 µg/mL (≈ 54.3 µM); in assay [2], 17 µg/mL (≈ 46.1 µM); in assay [3] it was 21 µg/mL (≈ 57 µM); in assay [4], 20 µg/mL (≈ 54.3 µM); in assay [5], over 25 µg/mL.

As for `CC(=O)Nc1ccc(S(=O)(=O)NNC(=O)c2cccnc2Nc2ccc(F)cc2)cc1`, the minimum inhibitory concentration (MIC) in assay [1] was 22 µg/mL (≈ 49.6 µM); in assay [2], 16 µg/mL (≈ 36.1 µM); in assay [3] it was 19 µg/mL (≈ 42.8 µM); in assay [4] it was 20 µg/mL (≈ 45.1 µM); in assay [5] it was over 25 µg/mL.

As to `Cc1ccc(S(=O)(=O)NNC(=O)c2cccnc2Nc2ccc(Cl)cc2)cc1`, the MIC is 23 µg/mL (≈ 55.2 µM) in assay [1]; 9 µg/mL (≈ 21.6 µM) in assay [2]; 14 µg/mL (≈ 33.6 µM) in assay [3]; 16 µg/mL (≈ 38.4 µM) in assay [4]; over 25 µg/mL in assay [5].

For `O=C(NNS(=O)(=O)c1ccc(Cl)cc1)c1cccnc1Nc1ccc(F)cc1`, the MIC was 21 µg/mL (≈ 49.9 µM) in assay [1]; 10 µg/mL (≈ 23.8 µM) in assay [2]; 16 µg/mL (≈ 38 µM) in assay [3]; 18 µg/mL (≈ 42.8 µM) in assay [4]; over 25 µg/mL in assay [5].

Turning to `Nc1ccc(S(=O)(=O)Nc2ncccn2)cc1` [SULFADIAZINE], the MIC is 13 µg/mL (≈ 51.9 µM) in assay [1]; 18 µg/mL (≈ 71.9 µM) in assay [2]; 20 µg/mL (≈ 79.9 µM) in assay [3]; 15 µg/mL (≈ 59.9 µM) in assay [4]; 22 µg/mL (≈ 87.9 µM) in assay [5].

Take `Nc1ccc(S(N)(=O)=O)cc1` [SULFANILAMIDE]: the MIC in assay [1] is over 512 µg/mL; in assay [2] it was over 128 µg/mL; in assay [3], over 512 µg/mL; in assay [4], over 128 µg/mL; in assay [5] it was over 512 µg/mL.

For the origin of these results see ChEMBL document CHEMBL1144562, “Synthesis of a new class of 2-anilino substituted nicotinyl arylsulfonylhydrazides as potential anticancer and antibacterial agents” (2007).
